A short description of the data set: Toxicity liver stage against HepG2, at 10uM. Also on record: test concentration 10 uM, cell line HepG2-A16-CD81EGFP. The following applies: human, HepG2-A16-CD81EGFP cells; read-out: INHIBITION
Format: cell-based. In short, it runs like this:
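Uninfected HepG2-A16-CD81EGFP cells, 3 × 10^3 per well, 1536-well, plated on prespotted compound at 10 μM final, parasite-free screening media added to match infected plates; puromycin 10 μM positive, DMSO 0.5% negative; run in parallel with 48 h PbLuc assay at 37 °C, 5% CO2; viability by CellTiter-Glo luminescence, normalized to controls.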
Regarding `CN(CC(O)C1CC1)C(=O)c1ccc(-c2nc(C3CC3)no2)cc1` (stereo unspecified), the cytotoxicity at 10 µM is -3.45%.

As to `COc1ccc(-c2n[nH]cc2CNC2CCN(C3CC3)CC2)cc1`, the cytotoxicity at 10 µM is 1.75%.

As to `O=C(CN1C[C@H]2CC(OCc3ccccc3)C[C@H]2C1)N1CCOCC1` (stereo partly specified), the cytotoxicity at 10 µM was -9.92%.

For the compound `O=S(=O)(c1ccccc1Br)N1CCC2(CC1)OCCS2`, the cytotoxicity at 10 µM is -1.86%.

Turning to `CCc1nc(C2CCCN2C(=O)CCCOc2cccc(F)c2)no1` (stereo unspecified), the cytotoxicity at 10 µM is 11.1%.

As for `Cc1cc(C)c(CNC(=O)NCc2ccncc2)c(=O)[nH]1`, the cytotoxicity at 10 µM is -5.59%.

As for `COCCOCC(=O)Nc1ccc(C)cc1Cl`, the cytotoxicity at 10 µM was 1.85%.

With `CCC1=N[C@@]2(CC[C@@H]3CN(C(=O)NCC(C)C)C[C@@H]32)C(=O)N1CCOC`, the cytotoxicity at 10 µM was determined as 10.3%.

Take `O=c1cc(-c2ccncc2)nc(-c2ccc(CN3CC[C@@H](O)C3)cc2)[nH]1`: the cytotoxicity at 10 µM came to 3.03%.

`Cn1cc(C2CCCN2C(=O)CCCOCc2ccccc2)cn1` (stereo unspecified): the cytotoxicity at 10 µM is -10.2%.

In the case of `CCCc1noc(CN2CCN(c3nccs3)CC2)n1`, the cytotoxicity at 10 µM was -3.43%.

On to `Cc1ccc2cc(C3(O)CCN(C)CC3)ccc2n1`, for which the cytotoxicity at 10 µM is -0.432%.

Turning to `COCCN1CCC2(CCN(Cc3ccc(OC)cc3)CC2)C1=O`, the cytotoxicity at 10 µM was 2.88%.

On to `Cc1ccc(S(=O)(=O)N2C[C@H]3C[C@H](NC(=O)c4cc[nH]n4)[C@H]3C2)cc1`, for which the cytotoxicity at 10 µM was determined as 81.4%.

As to `c1nc(CN2CCC3(CC2)COCCN3CC2CC2)c[nH]1`, the cytotoxicity at 10 µM is -1.26%.

Regarding `COc1cccc(-c2cc(NCCN(C)C)nc3[nH]ccc23)n1`, the cytotoxicity at 10 µM was -3.97%.

With `CC(=O)N1CCCC(Cc2cncc(Br)c2)C1` (stereo unspecified), the cytotoxicity at 10 µM was -9.02%.

For the compound `CS(=O)(=O)CCC(=O)N1C[C@H]2CC[C@@H](C1)N(Cc1ccccc1)C2=O`, the cytotoxicity at 10 µM is -0.0119%.

Turning to `O=C(CSc1nc2c(cnn2CCO)c(=O)[nH]1)NC1CCCCC1`, the cytotoxicity at 10 µM is -8.07%.

As for `c1cnnc(N2CCCC2CNCCc2cccs2)c1` (stereo unspecified), the cytotoxicity at 10 µM is -0.555%.

As for `O=C(NCc1ccccc1Cl)c1[nH]nc2c1CS(=O)(=O)CC2`, the cytotoxicity at 10 µM was -0.908%.

Take `CSc1ccc(CNC(=O)C2CC(=O)N(C(C)(C)C)C2)cc1` (stereo unspecified): the cytotoxicity at 10 µM was determined as 4.69%.

Take `O=C(Nc1ccc(-n2cccn2)cc1)N1CCOCC(O)C1` (stereo unspecified): the cytotoxicity at 10 µM is -46.8%.

Take `CNC(=O)C(C)(C)N(C)C(=O)c1cc(COc2ccccc2OC)[nH]n1`: the cytotoxicity at 10 µM was -5.12%.

`O=C1[C@H]2CN(C3CCOCC3)C[C@H]2CN1Cc1cccc(F)c1`: the cytotoxicity at 10 µM was -117%.

Regarding `CC(C)C(=O)NCCc1cc2nc(-c3ccncc3)ccn2n1`, the cytotoxicity at 10 µM is 4.94%.

As to `Cc1nn(C)c(C)c1C1CCCN1C(=O)c1ccc(Cl)o1` (stereo unspecified), the cytotoxicity at 10 µM was -5.15%.

In the case of `CCCc1cc(=O)[nH]c2nnc(SCC(=O)OC)n12`, the cytotoxicity at 10 µM worked out at 12.2%.

For `CC(=O)NCc1nnc2n1CCN(c1ncnc3c1CCC3)CC2`, the cytotoxicity at 10 µM was determined as 13%.

Consider `N#Cc1c(F)cccc1N1CCN(S(=O)(=O)c2cccs2)CC1`, for which the cytotoxicity at 10 µM amounted to 14.2%.

As for `COc1cccc(CC2CN(C3CCN(C(C)=O)CC3)CCO2)c1` (stereo unspecified), the cytotoxicity at 10 µM is -12.4%.

As to `Nc1nc(N)c2c(n1)OC1(CCN(C(=O)CC3CCCCN3)CC1)C2` (stereo unspecified), the cytotoxicity at 10 µM is -0.24%.

In the case of `CN(C)C(=O)Cc1nc(CN2CCn3c(nnc3C3CC3)C2)cs1`, the cytotoxicity at 10 µM was -9.66%.

Turning to `CCC(NC(=O)CS(=O)(=O)C1CCCC1)c1cc(F)ccc1F` (stereo unspecified), the cytotoxicity at 10 µM is 0.217%.

As for `O=C1CC2(CCCCN2C(=O)c2ccsc2)CN1CC1CC1` (stereo unspecified), the cytotoxicity at 10 µM was 2.84%.

As to `Cc1ccc(-c2nnc(SCC(=O)O)n2-c2ccccc2)cc1`, the cytotoxicity at 10 µM is -4.9%.

Turning to `CCN1CCCC(O)(CNCc2ccncc2)C1` (stereo unspecified), the cytotoxicity at 10 µM is -2.93%.

Turning to `COc1ccccc1OCCCN1CC=C(c2cnn(C)c2)CC1`, the cytotoxicity at 10 µM stood at 8.32%.

As for `Cn1nc(-c2ccc(Cl)cc2)c(Br)c1C(=O)O`, the cytotoxicity at 10 µM is -46.8%.

`O=C(CN1CC(c2nc(C3CC3)no2)C1)N1CCOCC1`: the cytotoxicity at 10 µM is -9.76%.

For the compound `O=C(CCN1CCCCO1)NCCSc1cnn[nH]1`, the cytotoxicity at 10 µM was 0.956%.

Regarding `COCCN1C[C@@H]2CN(C(=O)CC3CC3)C[C@@H]2C1=O`, the cytotoxicity at 10 µM amounted to 7.8%.

On to `Cc1cc(N2CCN(C(=O)C(C)n3ccnc3C(C)C)CC2)cc(C)n1` (stereo unspecified), for which the cytotoxicity at 10 µM is -3.59%.

Turning to `CC(=O)c1c[nH]c(C(=O)N2CCN(C(C(N)=O)c3ccccc3)CC2)c1` (stereo unspecified), the cytotoxicity at 10 µM came out at 8.61%.

In the case of `CCN(CCCNC(=O)c1cc2cccc(F)c2o1)S(C)(=O)=O`, the cytotoxicity at 10 µM was found to be 4.35%.

On to `O=C(NCc1nn(-c2ccccc2)c2c1CCC2)C1CC1`, for which the cytotoxicity at 10 µM is -8.36%.

With `Cc1ccc(C(=O)N2CCC3(CC2)CC(NC(=O)C(C)C)CO3)cc1` (stereo unspecified), the cytotoxicity at 10 µM is -1.89%.

On to `Cc1ccsc1C(=O)N1Cc2ccccc2C2(CCN(C)CC2)C1`, for which the cytotoxicity at 10 µM is 2.6%.

On to `COc1cccc(CN(C)CC2=Nc3ccccc3S(=O)(=O)N2)c1`, for which the cytotoxicity at 10 µM was determined as 36.4%.

`O=C(c1cccs1)N1CCc2c(nc(N3CCCCC3)[nH]c2=O)C1`: the cytotoxicity at 10 µM is -14.5%.

In the case of `N#Cc1cccc(S(=O)(=O)N2CC(CC(=O)O)c3ccccc32)c1` (stereo unspecified), the cytotoxicity at 10 µM is -1.11%.

In the case of `CS(=O)(=O)N1CCC(C(=O)Nc2nnc(C(F)(F)F)[nH]2)CC1`, the cytotoxicity at 10 µM was 9.52%.

For the compound `O=C(NC1CCS(=O)(=O)C1)N1CCN(c2cnccn2)CC1` (stereo unspecified), the cytotoxicity at 10 µM is -0.685%.

As to `CO[C@H]1CCN(c2ncccn2)[C@H]1Cc1ccccc1`, the cytotoxicity at 10 µM was -12.9%.

On to `CCCC(=O)N1CCCCC1C(=O)Nc1ccc(-c2nnc[nH]2)cc1` (stereo unspecified), for which the cytotoxicity at 10 µM turned out to be 7.65%.

`O=C1NCCCCC1Sc1nnc(C2CC2)n1C1CC1` (stereo unspecified): the cytotoxicity at 10 µM was -6%.

Consider `Cc1ccc(CN2CCc3ncnc(-c4ccncc4)c3CC2)o1`, for which the cytotoxicity at 10 µM was -1.19%.

For the compound `Cc1nn(C)c(C)c1CCC(=O)N1CCCC1Cn1cccn1` (stereo unspecified), the cytotoxicity at 10 µM was 1.78%.

As for `CCC(=O)N1CCN(C(=O)NCc2c(C)cc(C)cc2C)CC1`, the cytotoxicity at 10 µM was determined as 6.12%.

Take `CNC(=O)c1cn[nH]c1C1(C)CCCN(Cc2nccn2C(C)C)C1` (stereo unspecified): the cytotoxicity at 10 µM was -2.73%.

For `COC(=O)C(O)C1CCN(Cc2cccc(-n3cccn3)c2)CC1` (stereo unspecified), the cytotoxicity at 10 µM is -16.5%.

With `O=c1[nH]cc(N2CCCCC2)c(=O)[nH]1`, the cytotoxicity at 10 µM is 5.55%.

Regarding `Cc1n[nH]c2c1C(c1ccc(F)cc1)SCC(=O)N2` (stereo unspecified), the cytotoxicity at 10 µM came out at 2.06%.

Turning to `CCc1ccc(C2CC(=O)Nc3c2c(=O)[nH]n3C(C)C)cc1` (stereo unspecified), the cytotoxicity at 10 µM was -6.87%.

With `COc1ccnc(CNc2nc(C)nc(C)c2C)c1`, the cytotoxicity at 10 µM is -1.7%.

In the case of `C[C@@H]1CN(C(=O)CCc2cnn(C)c2)C[C@@]1(O)C1CCC1`, the cytotoxicity at 10 µM is -11.4%.

As to `CCS(=O)(=O)N1CCC(c2nnc(CN3CCCCC3)n2C)CC1`, the cytotoxicity at 10 µM was -6.03%.

`N#Cc1ccccc1OCCN1CCCCC1C(=O)N1CCOCC1` (stereo unspecified): the cytotoxicity at 10 µM was -45.6%.

Take `Cc1ccc(CN(C)c2cc(N3CCCC3CO)ncn2)s1` (stereo unspecified): the cytotoxicity at 10 µM was 5.6%.

As for `CCc1nc(C2CCCN(C(=O)c3c[nH]c(C(C)C)n3)C2)no1` (stereo unspecified), the cytotoxicity at 10 µM is -5.43%.

As for `c1nc(N2CCCCC2Cn2cncn2)c2ccsc2n1` (stereo unspecified), the cytotoxicity at 10 µM was -2.49%.

For `Cc1cnn(CCNCC(=O)NC(C)c2ccc3c(c2)OCCO3)c1` (stereo unspecified), the cytotoxicity at 10 µM is -1.58%.

Regarding `C/C(NC(=O)c1ccccn1)=C1\C(=O)C[C@@H]2[C@H]1C2(C)C`, the cytotoxicity at 10 µM came out at 7.66%.

On to `CS(=O)(=O)N1CCCC(Cc2cncc(-c3ccccc3C(=O)O)n2)C1` (stereo unspecified), for which the cytotoxicity at 10 µM was -6.41%.

Take `COCCCN1CCCC2(CCN(S(=O)(=O)c3cccnc3)C2)C1=O` (stereo unspecified): the cytotoxicity at 10 µM worked out at 8.21%.

As for `C[S+]([O-])CCNC(=O)Nc1cc(F)ccc1-n1cccn1` (stereo unspecified), the cytotoxicity at 10 µM is -20.9%.

`CC1CN(Cc2cccnc2)CCN1c1ccc2nncn2n1` (stereo unspecified): the cytotoxicity at 10 µM was -11.1%.

As to `Cc1ccc(C(=O)N(C)Cc2cc(Br)cs2)cn1`, the cytotoxicity at 10 µM was determined as 9.06%.

For `CN(C)C(=O)C1CCC2(CCN(C(=O)Nc3cccc(F)c3)CC2)O1` (stereo unspecified), the cytotoxicity at 10 µM is -104%.

Turning to `O=C(CN1CCCc2c(F)cc(Br)cc21)N1CCCC1`, the cytotoxicity at 10 µM was -1.26%.

`CCOc1ccccc1-n1c(C2CC(=O)N(C)C2)n[nH]c1=O` (stereo unspecified): the cytotoxicity at 10 µM amounted to 2.48%.

For `Cc1ncc(CN2CCC(CNS(=O)(=O)C3CC3)C2)cn1` (stereo unspecified), the cytotoxicity at 10 µM is 2.84%.

As for `CCCOC1CCCN(c2nc(COC)nc3c2cnn3C)C1` (stereo unspecified), the cytotoxicity at 10 µM was -1.42%.

On to `CC(C)N1C[C@H](O)C[C@H]1c1nc(-c2ccc(OC(F)(F)F)cc2)no1`, for which the cytotoxicity at 10 µM is -3.72%.

Consider `CNC(=O)CN1CCOCC2(CCCN(CCc3ccccc3)C2)C1` (stereo unspecified), for which the cytotoxicity at 10 µM turned out to be 0.0221%.

On to `CCNC(=O)Cc1ccc(-c2cccc3c2CCNC3)cc1`, for which the cytotoxicity at 10 µM was 13.6%.

Take `CCNC(=O)NC1CN(Cc2ccncc2Cl)C[C@@H]1OC` (stereo partly specified): the cytotoxicity at 10 µM was 1.85%.

In the case of `CCc1cc(-c2cc[nH]n2)nc(N2CCOCC2)n1`, the cytotoxicity at 10 µM was 7.04%.

As for `CC(C)CNC(=O)N1C[C@H]2CCN[C@H]2C1`, the cytotoxicity at 10 µM amounted to 7.12%.

Take `COc1ccc2cc(C(=O)N3CCCCC3CC(N)=O)[nH]c2c1` (stereo unspecified): the cytotoxicity at 10 µM is -12.3%.

For the compound `COC(C)(CNS(=O)(=O)c1cccnc1)c1ccccc1F` (stereo unspecified), the cytotoxicity at 10 µM was -0.403%.

Regarding `COc1cc2c(cc1-c1nc3c(cnn3C(C)C)[nH]1)OCO2`, the cytotoxicity at 10 µM is -6.85%.

With `Cn1ccnc1CCNS(=O)(=O)c1ccc(Br)cc1`, the cytotoxicity at 10 µM turned out to be 3.32%.

In the case of `Cc1nc(N(C)C)ncc1C(=O)NCCCn1nccc1C1CC1`, the cytotoxicity at 10 µM worked out at 9.53%.

On to `CN1CCC(Cc2noc(-c3cn(Cc4ccccc4Cl)nn3)n2)CC1`, for which the cytotoxicity at 10 µM was -3.28%.

Take `CC(C)CCN1CCC2(CC1)CN(C(=O)c1cnccn1)CCO2`: the cytotoxicity at 10 µM is -12.6%.

The values above are taken from ChEMBL document CHEMBL4513216, “Probing the Open Global Health Chemical Diversity Library for Multistage-Active Starting Points for Next-Generation Antimalarials” (ACS Infect Dis, 2020).
